Test results as given in ChEMBL document CHEMBL5252539, “In vitro biological evaluation of new antimycobacterial salicylanilide-tuftsin conjugates” (Eur J Med Chem, 2017).
≈ marks a conversion by molar mass, not a printed value. Calls of active or inactive are those of the source. The calls are words filed in the database; no cut-off is given here. *1 amine or outer side, *2 acyl side, *3 side chain or, on linkers, in order; H or OH if unused. Where a SMILES comes first, the peptide text is derived from it. [ ]: non-standard residue; d: D form. The star is where a group is joined. X1 = C/C(=N\OCC(=O)[*:2])c1ccc(N[*:1])cc1; Benzoyl(5-Br-2-OH) = O=C(c1cc(Br)ccc1O)*; Palmitoyl = CCCCCCCCCCCCCCCC(=O)*; Decanoyl = CCCCCCCCCC(=O)*

How the values were obtained:
[1] = system: Mycobacterium tuberculosis; experiment: Antimycobacterial activity against Mycobacterium tuberculosis H37Rv ATCC 27294 assessed as reduction in colony forming unit after 28 days by serial dilution method; format: functional, organism-based; conditions: time 28.0 day
How it was run: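 After the 4-week MIC incubation in Sula semisynthetic medium (pH 6.5), growth inhibition confirmed by plating on Löwenstein-Jensen solid medium and counting colony forming units.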

[2] = system: Mycobacteroides abscessus; experiment: Antimycobacterial activity against Mycobacterium abscessus ATCC 19977 assessed as reduction in colony forming unit after 7 days by serial dilution method; format: functional, organism-based; conditions: time 7.0 day
How it was run: (§1)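 MIC determined in Sula semisynthetic medium, pH 6.5, 1 week incubation. Growth inhibition confirmed by plating on Löwenstein-Jensen solid medium and counting CFU. Bacteria inoculated without drug served as growth control.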

[3] = system: Mycobacterium tuberculosis; experiment: […] antimycobacterial activity against Mycobacterium tuberculosis H37Rv ATCC 27294 infected in human MONO-MAC-6 cells assessed as reduction in colony forming unit at 125 uM for 6 days by colony counting based analysis; format: functional, organism-based; conditions: time 6.0 day
How it was run: (§2)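 MonoMac6 monolayers infected with H37Rv, then treated with compound at 125 or 250 µM for 3 days. Treatment repeated with fresh compound solution for another 3 days. Intracellular bacteria quantified as CFU against untreated infected cells.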

[4] = system: Mycobacterium tuberculosis; experiment: […] antimycobacterial activity against Mycobacterium tuberculosis H37Rv ATCC 27294 infected in human MONO-MAC-6 cells assessed as reduction in colony forming unit at 250 uM for 6 days by colony counting based analysis; format: functional, organism-based; conditions: time 6.0 day; how it was run: as §2
[5] = Stability of the compound in Sula's semisynthetic medium containing 10% DMSO assessed as free salicylanilide formation at pH 6.5 at 2 mg/ml after 4 weeks at 37 degree C by reverse phase HPLC analysis
How it was run: (§3)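 Conjugate incubated in Sula semisynthetic medium (pH 6.5) at 37 °C for 4 weeks. Decomposition to free salicylanilide and 2-hydroxyacetyl-tuftsin derivative followed by analytical RP-HPLC and mass spectrometry.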

[6] = Stability of the compound in Sula's semisynthetic medium containing 10% DMSO assessed as 2-hydroxyacetyl-tuftsin derivative formation at pH 6.5 at 2 mg/ml after 4 weeks at 37 degree C by reverse phase HPLC analysis; how it was run: as §3
[7] = system: Mycobacterium tuberculosis; experiment: Antimycobacterial activity against Mycobacterium tuberculosis H37Rv ATCC 27294 assessed as reduction in bacterial growth after 28 days by serial dilution method; format: functional; conditions: H37Rv ATCC 27294, 672 h, time 28 day
How it was run: (§4)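 Broth MIC in Sula semisynthetic medium, pH 6.5; 4-week incubation, with 21-day values […] where indicated. Drug-free inoculated bacteria served as growth control. MIC also expressed as drug content (µg/mL) = MIC (µM) × average SAL molar mass × number of SAL per conjugate / 1000.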

[8] = Retention time of the compound by RP-HPLC analysis; format: physicochemical
How it was run: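 Analytical RP-HPLC on a C18 column (5 μm, 100 Å, 4.6 × 150 mm). Eluent A 0.1% TFA in water, eluent B 0.1% TFA in acetonitrile-water 80:20. Gradient 0% B for 5 min, to 60% B at 15 min, to 100% B at 25 min. Flow 1 mL/min, detection at 220 nm.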

[9] = system: Mycobacteroides abscessus; experiment: Antimycobacterial activity against Mycobacterium abscessus ATCC 19977 assessed as reduction in bacterial growth after 7 days by serial dilution method; format: functional; conditions: ATCC 19977, 168 h, time 7 day; how it was run: as §1
[10] = system: MONO-MAC-6; experiment: Cytostatic activity against human MONO-MAC-6 cells assessed as reduction in cell viability incubated for 24 hrs by MTT assay; format: functional, cell-based; conditions: MONO-MAC-6, 24 h
How it was run: (§5)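 MTT viability assay after 24 h exposure of MonoMac6 human monocytic cells or HepG2 human hepatocellular carcinoma cells. Top concentration 200 μM. IC50 taken from dose-response curves as the concentration reducing viability to 50% of maximal.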

[11] = system: HepG2; experiment: Cytostatic activity against human HepG2 cells assessed as reduction in cell viability incubated for 24 hrs by MTT assay; format: functional, cell-based; conditions: HepG2, 24 h; how it was run: as §5
[12] = Selectivity index, ratio of IC50 for cytostatic activity against human MONO-MAC-6 cells to MIC for antimycobacterial activity against Mycobacterium tuberculosis H37Rv ATCC 27294; format: toxicity, cell-based; conditions: read-out: Selectivity Index
How it was run: (§6)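 MTT assay on MonoMac6 or HepG2 cells after 24 h exposure, top concentration 200 µM. SI = IC50 (µM)/MIC (µM) against H37Rv from the 4-week Sula medium assay.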

[13] = Selectivity index, ratio of IC50 for cytostatic activity against human HepG2 cells to MIC for antimycobacterial activity against Mycobacterium tuberculosis H37Rv ATCC 27294; format: toxicity, cell-based; conditions: read-out: Selectivity Index; how it was run: as §6
[14] = Cytotoxicity against mouse bone marrow derived macrophages assessed as reduction in cell viability incubated for 48 hrs by MTT assay; format: toxicity, cell-based, Macrophage
How it was run: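 Murine bone marrow-derived macrophages exposed for 48 h, viability by MTT. Highest concentration tested 100 µM. IC50 taken from dose-response curves.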

[15] = Selectivity index, ratio of IC50 for cytotoxicity against mouse bone marrow derived macrophages to MIC for antimycobacterial activity against Mycobacterium tuberculosis H37Rv ATCC 27294; format: toxicity; conditions: read-out: Selectivity Index
How it was run: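 Murine bone marrow-derived macrophages exposed for 48 h, top concentration 100 µM. Viability read by MTT and IC50 taken from dose-response curves. SI = IC50/MIC against H37Rv.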

[16] = Stability in rat liver lysosomal homogenate assessed as drug degradation at 50 uM and measured upto 24 hrs by HPLC-MS analysis; format: ADME, subcellular, Lysosome; conditions: tissue homogenate
How it was run: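 Conjugates incubated in rat liver lysosomal homogenate. Reaction mixtures sampled at 5 min, 1 h, 2 h, 4 h, 8 h and 24 h and analysed by HPLC-MS (chromatograms and mass spectra) to identify intact conjugate, fragments and cleavage sites.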

[17] = Stability of the compound in DMSO at 4 degree C at 2 mM up to 3 weeks by reverse phase HPLC analysis; format: physicochemical; conditions: 504 h, 2000 µM
How it was run: (§7)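 Stability followed by analytical RP-HPLC and mass spectrometry under assay conditions: in DMSO at 4 °C over 3 weeks, in serum-free RPMI-1640 at 37 °C over 1 week, and in complete RPMI-1640 at 37 °C over 1 day.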

[18] = Stability of the compound in serum free RPMI-1640 medium containing 2% DMSO at 1 mg/ml after 1 week by reverse phase HPLC analysis; conditions: time 1.0 weeks; how it was run: as §7
[19] = Stability of the compound in complete RPMI-1640 medium containing 2% DMSO at 1 mg/ml after 24 hrs by reverse phase HPLC analysis; how it was run: as §7
[20] = system: Mycobacterium tuberculosis; experiment: Antimycobacterial activity against Mycobacterium tuberculosis H37Rv ATCC 27294 assessed as reduction in bacterial growth after 21 days by serial dilution method; format: functional; conditions: H37Rv ATCC 27294, 504 h, time 21 day; how it was run: as §4

Structure (SMILES)	Activity [1]	Activity [2]	Activity [3]	Activity [4]	Stability [5]	Stability [6]	MIC [7]	Retention_time [8]	MIC [9]	IC50 [10]	IC50 [11]	selectivity ratio [12]	selectivity ratio [13]	IC50 at 48 h [14]	selectivity ratio [15]	Stability [16]	Stability [17]	Stability [18]	Stability [19]	MIC [20]
C/C(=N\OCC(=O)NCC(=O)N[C@@H](Cc1ccccc1)C(=O)N[C@@H](CC(C)C)C(=O)NCC(=O)N[C@H](C(=O)N[C@@H](CCCCN)C(=O)N1CCC[C@@H]1C(=O)N[C@H](CCCCN)C(=O)NCC(=O)N[C@@H](C(=O)N[C@H](CCCCN)C(=O)N1CCC[C@H]1C(=O)N[C@H](CCCCN)C(=O)NCC(=O)N[C@@H](C(=O)N[C@@H](CCCCN)C(=O)N1CCC[C@@H]1C(=O)N[C@H](CCCCN)C(=O)NCC(=O)N[C@@H](C(=O)N[C@H](CCCCN)C(=O)N1CCC[C@H]1C(=O)N[C@H](CCCCN)C(=O)NCC(N)=O)[C@H](C)O)[C@H](C)O)[C@H](C)O)[C@@H](C)O)c1ccc(NC(=O)c2cc(Br)ccc2O)cc1	Active	Active	inactive	Active	Stable	Stable	–	–	–	–	–	–	–	–	–	–	–	–	–	–
C/C(=N\OCC(=O)N[C@H](C(=O)N[C@@H](CCCCN)C(=O)N1CCC[C@H]1C(=O)N[C@@H](CCCCN)C(=O)NCC(N)=O)[C@@H](C)O)c1ccc(NC(=O)c2cc(Br)ccc2O)cc1 ({Benzoyl(5-Br-2-OH)}-[X1]TKPKG-NH2)	Active	Active	Active	Active	–	–	21.8 µM (≈ 20 µg/mL)	15.6 min	174 µM (≈ 160 µg/mL)	> 200 µM	> 200 µM	> 9.2	> 9.2	> 100 µM	4.6	Unstable	–	–	–	–
CCCCCCCCCC(=O)NCCCC[C@H](NC(=O)[C@@H]1CCCN1C(=O)[C@H](CCCCN)NC(=O)[C@@H](NC(=O)CO/N=C(\C)c1ccc(NC(=O)c2cc(Br)ccc2O)cc1)[C@@H](C)O)C(=O)NCC(=O)N[C@H](C(=O)N[C@@H](CCCCN)C(=O)N1CCC[C@H]1C(=O)N[C@@H](CCCCN)C(=O)NCC(=O)N[C@H](C(=O)N[C@@H](CCCCN)C(=O)N1CCC[C@H]1C(=O)N[C@@H](CCCCN)C(=O)NCC(=O)N[C@H](C(=O)N[C@@H](CCCCN)C(=O)N1CCC[C@H]1C(=O)N[C@@H](CCCCN)C(=O)NCC(N)=O)[C@@H](C)O)[C@@H](C)O)[C@@H](C)O ({Benzoyl(5-Br-2-OH)}-[X1]TKPK(Decanoyl)GTKPKGTKPKGTKPKG-NH2)	Active	Active	Active	Active	–	–	–	16.4 min	76.7 µM (≈ 200 µg/mL)	24.9 µM	113 µM	0.3	1.5	71.9 µM	0.9	Unstable	Stable	Stable	Stable	76.7 µM (≈ 200 µg/mL)
CCCCCCCCCCCCCCCC(=O)NCCCC[C@H](NC(=O)[C@@H]1CCCN1C(=O)[C@H](CCCCN)NC(=O)[C@@H](NC(=O)CO/N=C(\C)c1ccc(NC(=O)c2cc(Br)ccc2O)cc1)[C@@H](C)O)C(=O)NCC(=O)N[C@H](C(=O)N[C@@H](CCCCN)C(=O)N1CCC[C@H]1C(=O)N[C@@H](CCCCN)C(=O)NCC(=O)N[C@H](C(=O)N[C@@H](CCCCN)C(=O)N1CCC[C@H]1C(=O)N[C@@H](CCCCN)C(=O)NCC(=O)N[C@H](C(=O)N[C@@H](CCCCN)C(=O)N1CCC[C@H]1C(=O)N[C@@H](CCCCN)C(=O)NCC(N)=O)[C@@H](C)O)[C@@H](C)O)[C@@H](C)O ({Benzoyl(5-Br-2-OH)}-[X1]TKPK(Palmitoyl)GTKPKGTKPKGTKPKG-NH2)	Active	Active	Active	Active	–	–	92.9 µM (≈ 250 µg/mL)	18.4 min	74.3 µM (≈ 200 µg/mL)	16.5 µM	37.6 µM	0.2	0.4	20.4 µM	0.2	Unstable	–	–	–	–
C/C(=N\OCC(=O)NCC(=O)N[C@@H](Cc1ccccc1)C(=O)N[C@@H](CC(C)C)C(=O)NCC(=O)N[C@H](C(=O)N[C@@H](CCCCN)C(=O)N1CCC[C@H]1C(=O)N[C@@H](CCCCN)C(=O)NCC(=O)N[C@H](C(=O)N[C@@H](CCCCN)C(=O)N1CCC[C@H]1C(=O)N[C@@H](CCCCN)C(=O)NCC(=O)N[C@H](C(=O)N[C@@H](CCCCN)C(=O)N1CCC[C@H]1C(=O)N[C@@H](CCCCN)C(=O)NCC(=O)N[C@H](C(=O)N[C@@H](CCCCN)C(=O)N1CCC[C@H]1C(=O)N[C@@H](CCCCN)C(=O)NCC(N)=O)[C@@H](C)O)[C@@H](C)O)[C@@H](C)O)[C@@H](C)O)c1ccc(NC(=O)c2cc(Br)ccc2O)cc1	–	–	–	–	–	–	–	15.7 min	–	86.6 µM	112 µM	0.6	0.8	92.1 µM	0.7	Unstable	–	–	–	–
C/C(=N\OCC(=O)N[C@H](C(=O)N[C@@H](CCCCN)C(=O)N1CCC[C@H]1C(=O)N[C@@H](CCCCN)C(=O)NCC(=O)N[C@H](C(=O)N[C@@H](CCCCN)C(=O)N1CCC[C@H]1C(=O)N[C@@H](CCCCN)C(=O)NCC(=O)N[C@H](C(=O)N[C@@H](CCCCN)C(=O)N1CCC[C@H]1C(=O)N[C@@H](CCCCN)C(=O)NCC(=O)N[C@H](C(=O)N[C@@H](CCCCN)C(=O)N1CCC[C@H]1C(=O)N[C@@H](CCCCN)C(=O)NCC(N)=O)[C@@H](C)O)[C@@H](C)O)[C@@H](C)O)[C@@H](C)O)c1ccc(NC(=O)c2cc(Br)ccc2O)cc1 ({Benzoyl(5-Br-2-OH)}-[X1]TKPKGTKPKGTKPKGTKPKG-NH2)	Active	Active	Active	Active	Stable	Stable	81.5 µM (≈ 200 µg/mL)	14.3 min	40.8 µM (≈ 100 µg/mL)	> 200 µM	81.9 µM	> 2.5	1	> 100 µM	1.2	Unstable	Stable	Stable	Stable	–
